OX1R antag-1 = blocks the human orexin 1 receptor. CHO/OX1R cells, Fluo-8 calcium fluorescence, orexin A. inhibition, % at 5 µM. actives 0.43% (n = 330,000). AID 434989;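 active means inhibition above its plate's threshold, mean inhibition of all tested compounds on the plate plus 3 SD, cut at about 37% in these data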;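 further: 0% = orexin A challenge wells and 100% = SB-334867-A antagonist wells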
OXTR agonist = activates the human oxytocin receptor; CHO-OTR cells, Fluo-8 calcium fluorescence; normalized: DMSO 0%, oxytocin 100%; activation, % at 3 µM; actives 0.32% (n = 320,000); AID 2435;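 active means activation above the mean of all tested compounds plus 3 SD, cutoff set per screening run, cut at about 20% in these data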;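 further: peak over basal fluorescence ratio from a 100 s FLIPR kinetic read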
Target sequence (P30559 whole entry, looked up): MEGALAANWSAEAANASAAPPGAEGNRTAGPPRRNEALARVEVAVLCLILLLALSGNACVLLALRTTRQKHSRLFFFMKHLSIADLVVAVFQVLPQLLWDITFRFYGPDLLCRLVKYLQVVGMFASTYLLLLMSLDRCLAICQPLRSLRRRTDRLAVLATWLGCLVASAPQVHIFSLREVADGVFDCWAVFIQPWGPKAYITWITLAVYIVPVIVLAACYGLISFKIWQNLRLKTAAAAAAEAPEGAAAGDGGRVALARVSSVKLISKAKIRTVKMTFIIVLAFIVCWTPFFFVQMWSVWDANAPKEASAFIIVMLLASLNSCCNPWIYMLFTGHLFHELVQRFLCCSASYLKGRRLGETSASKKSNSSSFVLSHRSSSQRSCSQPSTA
OX1R antag-2 = blocks the human orexin 1 receptor | AID 485270 | O43613 | inhibition, % at 6.6 µM | OX1R-expressing cells, FRET antagonist read-out | actives 1.8% (n = 330,000); in the data active means inhibition mostly above about 38%, no sharp cut-off; inactive means mostly below about 40%;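 further: 0% = agonist challenge alone and 100% = reference antagonist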
V1R ag counter = V1a receptor agonism, counter-screen for OXTR agonists; activation, % at 3 µM; CHO-V1R cells, Fluo-8 calcium fluorescence, agonist mode; 0% DMSO, 100% 3 nM vasopressin; AID 2797; actives 0.25% (n = 320,000);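 active means activation above the mean activation of all tested compounds plus 3 SD, per screening run, cut at about 20% in these data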;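 further: signal is peak over basal fluorescence ratio across a 100 second FLIPR read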
CHO parental Ca = counter-screen for OX1R antagonists: effect in parental CHO cells | parental CHO-K1, ATP-induced calcium, Fluo-8 fluorescence | inhibition, % at 5.6 µM | actives 0.63% (n = 330,000) | AID 463079;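 active means inhibition above that plate's mean sample inhibition plus 3 SD, cut at about 26% in these data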;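 further: 0% = ATP-challenged DMSO wells and 100% = DMSO wells without ATP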
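Test system: untransfected parental CHO cell line; also added: ATP stimulus; dosing: 5.6 µM, single dose; signal: calcium-sensitive Fluo-8 fluorescence; measure: percent inhibition of ATP-evoked calcium rise, normalized to controls; benchmarks: low control ATP plus DMSO, high control DMSO only; replication: one well per compound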
OXTR potentiator = potentiators of human oxytocin receptor; CHO-OTR cells, Fluo-8 calcium fluorescence, potentiator mode; 0% = oxytocin EC15, 100% = EC100; activation, % at 3 µM; actives 0.061% (n = 320,000);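 active means activation above that plate's cutoff, the mean activation of tested compounds plus 3 SD, cut at about 6.6% in these data, passing the limit was not always enough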;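 further: 100% uses oxytocin at 75 nM as the full agonist control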
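System: human OTR in CHO cells; Also added: sub-maximal oxytocin, roughly EC15; Timing: compound 6 min at room temperature before oxytocin, 100 s read; Technique: Fluo-8 intracellular calcium fluorescence, ex 470-495, em 515-575 nm; Controls: oxytocin EC15 low and EC100 high; Replication: singlicate.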
The depositor's hits bear a star; . = not tested or not shown. In the library only some 2.7% were active in any assay of this set; here they are far more common.

SMILES	OX1R antag-1	OXTR agonist	OX1R antag-2	V1R ag counter	CHO parental Ca	OXTR potentiator
CCOc1ccccc1C(=O)NCC(=O)NNC(=O)c1cccs1	-9	0	-4	3	-15	6
CCOc1ccccc1NC(=O)N1CCCC1C(=O)Nc1ccc(NC(C)=O)cc1 (centres undefined)	-15	1	3	-1	-11	1
Cn1c(=O)c2c(ncn2CC(COCc2ccccc2)OCc2ccccc2)n(C)c1=O (centres undefined)	-18	0	18	2	-9	-1
Cc1cc(NC(=O)CN2C(=O)NC(c3ccccc3)(c3ccc(C)c(C)c3)C2=O)no1 (centres undefined)	-7	-1	7	1	-19	-10
O=C(Nc1ccc2c(c1)OCCO2)C(=O)c1c[nH]c2ccccc12	20	2	50*	5	4	-8
Cc1nn(-c2ccccc2)c(N)c1N=Nc1cccnc1	-20	-1	54*	1	-10	-8
OCCN(CCO)c1ccc2ccccc2c1	-4	0	21	0	-6	-6
Cc1cccc2nc(CNC(=O)CC3C(=O)NCCN3Cc3cccc(F)c3)cn12 (centres undefined)	-15	-1	7	1	-8	-7
Cc1c(-n2cc(C(=O)c3cc(F)ccc3O)cc(C#N)c2=O)c(=O)n(-c2ccccc2)n1C	-24	2	19	3	-20	-11
NC(=O)c1ccc2c(c1)S(=O)(=O)c1ccccc1C2=O	-15	0	65*	3	-13	-8
O=C(Nc1ccc(Cl)cn1)C1CCCN1S(=O)(=O)c1ccccc1 (centres undefined)	19	0	70*	0	-19	-3
COc1ccc(CC(=O)Nc2ccc(S(=O)(=O)N(C)C3CCN(C)CC3)cc2)cc1	-8	2	9	2	-5	-2
CCc1c(C)nc2ncnn2c1NCCc1ccc(OC)c(OC)c1	5	5	3	2	-12	-6
O=C(NCCN1C(=O)S/C(=C\c2ccc(Cl)c(Cl)c2)C1=O)c1cnccn1	-3	1	6	4	-1	-9
O=C1c2ccccc2-c2onc3ccc(NCc4ccco4)c1c23	62*	58*	82*	35*	37	-31
Cc1cc(N)n2nc(C)c(-c3ccccc3)c2n1	-9	-2	63*	0	-12	-7
O=C(C1CCCO1)N1CCN(Cc2c(O)ccc3ccccc23)CC1 (centres undefined)	-19	6	37	5	29*	-15
O=C(C(Cl)c1ccccc1)N1CCOCC1 (centres undefined)	-17	0	14	0	-8	-5
Cc1cccc(OCc2nc(C#N)c(N3CCCC3)o2)c1	-3	-3	11	-1	-15	-1
CCOC(=O)C1CCCN(c2oc(-c3ccc(OC)cc3)nc2C#N)C1 (centres undefined)	-26	-1	21	-1	-26	-6
COc1cc2[nH]c(=O)n3nc(-c4ccccc4)nc3c2cc1OC	1	2	37*	1	-8	-2
CCn1c(C(=O)O)c(CC(=O)Nc2ccc(Br)cc2C)c2ccccc21	-8	0	17	0	13	-6
COc1cccc(-c2nnc3sc(-c4ccc(C)cc4)nn23)c1	-14	0	12	0	-12	-3
CCC(CNc1cc(OC)cc2cccnc12)NC1CCCCC1 (centres undefined)	-21	-1	58*	2	-30	-3
O=C(CSc1nnc2ccccn12)NNC(=O)c1ccccc1F	2	1	4	1	5	-4
Cc1ccc(NC(=O)c2ccc(NS(=O)(=O)/C=C/c3ccccc3)cc2)nc1	-45	-1	25	1	-19	1
COc1ccc(/C=N/Nc2ncc(-c3ccccc3)cn2)c(OC)c1	-44	-2	23	-1	-11	2
COc1cc(/C=C2\S/C(=N/S(=O)(=O)c3ccc(C)cc3)NC2=O)c([N+](=O)[O-])cc1OC	-13	-1	39*	-1	-5	1
CCCCCc1nc2sc3c(c2c(=O)n1NC(=O)c1ccc([N+](=O)[O-])cc1)CC(C)(C)OC3	-30	8	53*	8	0	-18

Source: PubChem BioAssay
